In test [1] the test system is DU-145. In words: Growth inhibition of human DU145 cells after 72 hrs by MTT assay. The test is classed as functional, cell-based. The note with it: DU-145, 72 h. A digest of the protocol:
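Du145 human prostate carcinoma cells were screened by MTT cell-growth inhibition assay. IC50 values are means of three experiments.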
In general terms: Formazan colour is commonly taken as a measure of viable cells.

In the next test the test system is HT-29. The experiment in a line: Antiproliferative activity against human HT-29 cells after 72 hrs by MTT assay. The test is classed as functional, cell-based. The note with it: HT-29, 72 h.
For a further test, the system named is IMR-90. In words: Antiproliferative activity against human IMR90 cells after 72 hrs by MTT assay. The note with it: IMR-90, 72 h. It counts as cell-based.
Another test concerns SGC-7901. The experiment in a line: Antiproliferative activity against human SGC7901 cells after 72 hrs by MTT assay. The test is classed as functional, cell-based. The note with it: SGC-7901, 72 h.
Another test relates to HT-1080. The experiment in a line: Antiproliferative activity against human HT1080 cells after 72 hrs by MTT assay. It counts as functional, cell-based. The note with it: HT-1080, 72 h.
Test [2] has as its system DU-145. In words: Induction of apoptosis in human DU145 cells at 10 uM assessed as dead cell level after 72 hrs by AnnexinV conjugated 7- AAD staining by flow cytometry. It counts as functional. A digest of the protocol: (§1)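 Du145 human prostate carcinoma cells exposed to compound for 72 h, then stained with Annexin V and 7-AAD and analysed by flow cytometry. Annexin V detects phosphatidylserine externalised to the outer membrane leaflet, and 7-AAD enters only membrane-compromised cells. Dead cells were those positive for both stains. Untreated cells served as control.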
(In general: Flow cytometry measures light scatter and fluorescence of single cells or particles in a stream.)

In test [3] the test system is DU-145. In words: Induction of apoptosis in human DU145 cells at 5 uM assessed as live cell level after 72 hrs by AnnexinV conjugated 7- AAD staining by flow cytometry. It counts as functional. A digest of the protocol:
(§2)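 Du145 cells were treated for 72 h and stained with Annexin V conjugate plus 7-AAD. Flow cytometry read PS externalization and membrane integrity, scoring cells as live (double negative), early apoptotic, or late apoptotic/necrotic (double positive). Untreated cells served as the control.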

The subject of test [4] is DU-145. The experiment in a line: Induction of apoptosis in human DU145 cells at 10 uM assessed as live cell level after 72 hrs by AnnexinV conjugated 7- AAD staining by flow cytometry. It counts as functional. A digest of the protocol: as §2
Test [5] relates to DU-145. In words: Induction of apoptosis in human DU145 cells at 10 uM assessed as early apoptosis level after 72 hrs by AnnexinV conjugated 7- AAD staining by flow cytometry. It counts as functional. The gist of the method:
as §2

Another test concerns MOLT-4. In words: Antiproliferative activity against human MOLT4 cells after 72 hrs by MTT assay. The test is classed as functional, cell-based. The note with it: MOLT-4, 72 h.
A short description of test [6]: Antiproliferative activity against human L78 cells after 72 hrs by MTT assay. The test is classed as functional, cell-based. The note with it: L78, 72 h.
The subject of test [7] is DU-145. In words: Induction of apoptosis in human DU145 cells at 5 uM assessed as dead cell level after 72 hrs by AnnexinV conjugated 7- AAD staining by flow cytometry. The test is classed as functional. A digest of the protocol: as §1
The subject of another test is MCF7. In words: Antiproliferative activity against human MCF7 cells after 72 hrs by MTT assay. It counts as functional, cell-based. The note with it: MCF7, 72 h.
Another test concerns HeLa. The experiment in a line: Antiproliferative activity against human HeLa cells after 72 hrs by MTT assay. The test is classed as functional, cell-based.
The subject of test [8] is DU-145. In words: Induction of apoptosis in human DU145 cells at 5 uM assessed as early apoptosis level after 72 hrs by AnnexinV conjugated 7- AAD staining by flow cytometry. It counts as functional. A digest of the protocol:
as §2

The test system of a further test is OS-RC-2. The experiment in a line: Antiproliferative activity against human OS-RC2 cells after 72 hrs by MTT assay. The test is classed as functional, cell-based. The note with it: OS-RC-2, 72 h.
For the next test, the system named is U-251. In words: Antiproliferative activity against human U251 cells after 72 hrs by MTT assay. The note with it: U-251, 72 h. The test is classed as functional, cell-based.
In the next test the test system is A549. In words: Antiproliferative activity against human A549 cells after 72 hrs by MTT assay. It counts as functional, cell-based. The note with it: A549, 72 h.
Test [9] concerns DU-145. The experiment in a line: Induction of apoptosis in human DU145 cells at 5 uM assessed as late apoptosis/ necrotic cells level after 72 hrs by AnnexinV conjugated 7- AAD staining by flow cytometry. The test is classed as functional. A digest of the protocol:
as §2

The next test deals with KB. In words: Antiproliferative activity against human KB cells after 72 hrs by MTT assay. The test is classed as functional, cell-based.
The test system of the next test is HepG2. The experiment in a line: Antiproliferative activity against human HepG2 cells after 72 hrs by MTT assay. The test is classed as functional, cell-based. The note with it: HepG2, 72 h.
Test [10] has as its system DU-145. In words: Induction of apoptosis in human DU145 cells at 10 uM assessed as late apoptosis/ necrotic cells level after 72 hrs by AnnexinV conjugated 7- AAD staining by flow cytometry. It counts as functional. The gist of the method: as §2

Consider `O=C1C=C(N2CCC(c3ccccc3)CC2)C(=O)c2ccccc21`, for which, in the test with DU-145 [1], the IC50 (in general, the concentration that gives 50% inhibition) stood at 6 µM. This counts as single-digit micromolar.
The same measure, in the same setting: the value for `O=C1C=C(N2CCN(c3ccc(F)cc3)CC2)C(=O)c2ccccc21` was 11.7 µM; that for `O=C1C=C(N2CCN(c3ccc(F)cc3)CC2)C(=O)c2c(O)cccc21` was 8.4 µM.
The same measure, in the same setting: the value for `O=C1C=C(N2CCN(c3cccc(Cl)c3)CC2)C(=O)c2ccccc21` was 8.3 µM; that for `O=C1C(O)=C([C@H]2CC[C@H](c3ccc(Cl)cc3)CC2)C(=O)c2ccccc21` [ATOVAQUONE] was 29.3 µM; that for `Cc1ccc(N2CCN(C3=CC(=O)c4ccccc4C3=O)CC2)cc1` was 8.2 µM.
For `O=C1C(N2CCN(c3ccccc3)CC2)=CC(=O)c2c(O)cccc21`, the IC50 with DU-145 [1] was determined as 15.2 µM.
On the same count and under the same terms, the result for `COc1cccc(N2CCN(C3=CC(=O)c4ccccc4C3=O)CC2)c1` reads 15 µM; that for `COc1cc(OC)cc(N2CCN(C3=CC(=O)c4ccccc4C3=O)CC2)c1`, 14.9 µM.
In turn, `O=C1C(N2CCN(c3ccc(F)cc3)CC2)=CC(=O)c2c(O)cccc21` yielded an IC50 in the test with DU-145 [1] of 22.4 µM.
Consider `O=C1C=C(N2CCN(c3ccccc3)CC2)C(=O)c2c(O)ccc(O)c21`, for which the half-inhibitory concentration (IC50) with HT-29 is 2.6 µM; with IMR-90, > 50 µM; with SGC-7901, 2.5 µM; with HT-1080 it was 2.8 µM; with MOLT-4, > 50 µM; in test [6], 1.9 µM. Also, the IC50 was found to be 3 µM in the test on MCF7; 2.1 µM in the test with HeLa; 1.5 µM with OS-RC-2; 6.1 µM with U-251; 1.7 µM with A549; 1.4 µM in the test with KB. The IC50 in the test with HepG2 amounted to 5.4 µM; in the test with DU-145 [1] it was 1.3 µM. Also, the Activity in the test on DU-145 [2] came out at 0.53%; with DU-145 [3], 7.48%; with DU-145 [4], 0.95%; with DU-145 [5], 13.77%; with DU-145 [7] it was 1.39%; with DU-145 [8], 19.8%. Also, the Activity in the test on DU-145 [9] came to 71.34%; with DU-145 [10], 84.76%.
Turning to `Cc1ccccc1C1CCN(C2=CC(=O)c3ccccc3C2=O)CC1`, in the test on DU-145 [1], the IC50 was determined as 6.1 µM.
For `O=C1C=C(N2CCC(c3ccccc3)CC2)C(=O)c2c(O)cccc21`, the half-inhibitory concentration (IC50) with HT-29 was 5.4 µM; in the test with IMR-90 it was > 50 µM; in the test with SGC-7901 it was 11.1 µM; in the test on HT-1080, 11.1 µM; in the test with MOLT-4, 2.7 µM; in [6], 13.4 µM. Besides, the half-maximal inhibitory concentration (IC50) was 8.8 µM in the test on MCF7; 8.6 µM in the test with HeLa; 0.7 µM in the test with OS-RC-2; 10.8 µM in the test on U-251; > 50 µM in the test with A549; 2.2 µM in the test on KB. Besides, the IC50 in the test with HepG2 amounted to 9.7 µM; in the test with DU-145 [1], 3 µM. The Activity with DU-145 [2] is on record as 7.68%; with DU-145 [3], 53.01%; with DU-145 [4] it was 50.85%; with DU-145 [5], 3.17%; with DU-145 [7] it was 5.57%; with DU-145 [8], 3.87%. The Activity turned out to be 37.56% in the test with DU-145 [9] and 38.3% in the test with DU-145 [10].
Consider `O=C1C=C(N2CCN(c3ccc(Cl)cc3)CC2)C(=O)c2ccccc21`, for which it took 29.5 µM to reach half-maximal inhibition with DU-145 [1] (IC50). That is a double-digit micromolar value.

These data come from ChEMBL document CHEMBL1782036, “Atovaquone derivatives as potent cytotoxic and apoptosis inducing agents” (Bioorg Med Chem Lett, 2009).
